Results reported in ChEMBL document CHEMBL1132120, “Identification of highly selective inhibitors of collagenase-1 from combinatorial libraries of diketopiperazines” (J Med Chem, 1999).

Columns and labels:
[1] = target: Matrix metalloproteinase-9 (Homo sapiens, UniProt P14780); assay: Inhibitory activity against Matrix metalloprotease-9; parameters: species or system Komagataella pastoris
Outline: (§1)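 Recombinant enzymes: C-terminally truncated collagenase-1, gelatinase-B and stromelysin. IC50 from nonlinear fit of rate versus inhibitor concentration to v = V0/(1+[I]/IC50). Values are the average of two or more independent determinations, SD ±20% or better.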

[2] = target: T1, Interstitial collagenase (Homo sapiens, UniProt P03956); assay: Inhibitory activity against Matrix metalloprotease-1; outline: as §1
T1 sequence (P03956 whole entry): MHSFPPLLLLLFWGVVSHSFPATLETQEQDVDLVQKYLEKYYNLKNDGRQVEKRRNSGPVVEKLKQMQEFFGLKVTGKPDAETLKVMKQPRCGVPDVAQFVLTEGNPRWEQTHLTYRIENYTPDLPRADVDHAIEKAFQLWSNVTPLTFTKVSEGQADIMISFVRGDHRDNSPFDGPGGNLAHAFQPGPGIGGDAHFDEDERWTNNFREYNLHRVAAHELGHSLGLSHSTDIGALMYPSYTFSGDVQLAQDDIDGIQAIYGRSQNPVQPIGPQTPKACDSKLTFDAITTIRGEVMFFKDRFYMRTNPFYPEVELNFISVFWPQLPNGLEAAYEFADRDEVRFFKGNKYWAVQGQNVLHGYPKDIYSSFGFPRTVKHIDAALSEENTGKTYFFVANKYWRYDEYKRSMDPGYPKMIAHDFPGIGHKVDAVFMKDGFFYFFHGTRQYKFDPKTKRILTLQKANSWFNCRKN

[3] = Inhibitory activity against stromelysin.; outline: as §1

Matrix metalloproteinase-9, sequence (P14780 whole entry, the tested form may be a part): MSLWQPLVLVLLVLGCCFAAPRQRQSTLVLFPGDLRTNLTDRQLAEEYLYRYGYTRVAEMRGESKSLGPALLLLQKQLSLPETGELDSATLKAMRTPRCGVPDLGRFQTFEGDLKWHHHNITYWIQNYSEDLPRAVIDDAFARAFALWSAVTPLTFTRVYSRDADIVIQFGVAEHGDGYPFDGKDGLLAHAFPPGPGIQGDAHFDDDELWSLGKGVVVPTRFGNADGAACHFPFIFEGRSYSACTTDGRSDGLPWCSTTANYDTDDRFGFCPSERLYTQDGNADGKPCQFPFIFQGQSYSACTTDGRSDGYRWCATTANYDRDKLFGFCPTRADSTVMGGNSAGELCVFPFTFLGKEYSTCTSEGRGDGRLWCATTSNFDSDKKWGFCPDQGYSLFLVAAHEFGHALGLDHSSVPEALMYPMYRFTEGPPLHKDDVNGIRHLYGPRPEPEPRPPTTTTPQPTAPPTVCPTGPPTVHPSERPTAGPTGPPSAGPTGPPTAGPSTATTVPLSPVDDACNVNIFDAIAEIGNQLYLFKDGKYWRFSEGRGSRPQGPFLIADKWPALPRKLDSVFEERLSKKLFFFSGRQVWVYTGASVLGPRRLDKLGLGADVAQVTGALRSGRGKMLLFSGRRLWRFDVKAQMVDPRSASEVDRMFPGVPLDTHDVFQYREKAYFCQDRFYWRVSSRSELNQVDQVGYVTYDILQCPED

CC(C)(C)NC(=O)C(Cc1ccccc1)N1C(=O)[C@H](CS)NC(=O)[C@@H]1Cc1ccc([N+](=O)[O-])cc1 (some centres undefined)
IC50 [1]: 1200 nM | IC50 [2]: 37 nM

CC(C)(C)NC(=O)C(C1CC1)N1C(=O)[C@H](CS)NC(=O)[C@@H]1Cc1ccc([N+](=O)[O-])cc1 (some centres undefined)
IC50 [1]: 1180 nM | IC50 [2]: 37 nM

CCCN1C(=O)[C@H](CS)NC(=O)[C@@H]1Cc1ccc([N+](=O)[O-])cc1
IC50 [3]: > 20000 nM | IC50 [1]: 2900 nM | IC50 [2]: 65 nM

COc1ccc(C(C(=O)NC(C)(C)C)N2C(=O)[C@H](CS)NC(=O)[C@@H]2Cc2ccc([N+](=O)[O-])cc2)cc1 (some centres undefined)
IC50 [1]: 1300 nM | IC50 [2]: 21 nM

CC(C)(C)NC(=O)C(c1ccc(-c2ccccc2)cc1)N1C(=O)[C@H](CS)NC(=O)[C@@H]1Cc1ccc([N+](=O)[O-])cc1 (some centres undefined)
IC50 [1]: 4300 nM | IC50 [2]: 102 nM

CC(C)(C)NC(=O)C(c1ccccc1)N1C(=O)[C@H](CS)NC(=O)[C@@H]1Cc1ccc([N+](=O)[O-])cc1 (some centres undefined)
IC50 [1]: 1300 nM | IC50 [2]: 25 nM

CCCCCCCC(C(=O)NC(C)(C)C)N1C(=O)[C@H](CS)NC(=O)[C@@H]1Cc1ccc([N+](=O)[O-])cc1 (some centres undefined)
IC50 [1]: 1500 nM | IC50 [2]: 36 nM

O=C1N[C@@H](CS)C(=O)N(Cc2ccc3ccccc3n2)[C@H]1Cc1ccc([N+](=O)[O-])cc1
IC50 [3]: > 20000 nM | IC50 [1]: 1700 nM | IC50 [2]: 74 nM

CC(C)CC(C(=O)NC(C)(C)C)N1C(=O)[C@H](CS)NC(=O)[C@@H]1Cc1ccc([N+](=O)[O-])cc1 (some centres undefined)
IC50 [1]: 570 nM | IC50 [2]: 24 nM

CC(C)(C)NC(=O)C(c1ccc(Oc2ccccc2)cc1)N1C(=O)[C@H](CS)NC(=O)[C@@H]1Cc1ccc([N+](=O)[O-])cc1 (some centres undefined)
IC50 [1]: 4400 nM | IC50 [2]: 108 nM

CCc1ccc(C(C(=O)NC(C)(C)C)N2C(=O)[C@H](CS)NC(=O)[C@@H]2Cc2ccc([N+](=O)[O-])cc2)cc1 (some centres undefined)
IC50 [1]: 2600 nM | IC50 [2]: 41 nM

COc1ccc(CN2C(=O)[C@H](CS)NC(=O)[C@@H]2CC2CCCCC2)cc1
IC50 [3]: 3800 nM

CCCN1C(=O)[C@H](CS)NC(=O)[C@@H]1Cc1ccc(NC(C)=O)cc1
IC50 [3]: > 40000 nM | IC50 [1]: > 40000 nM | IC50 [2]: > 40000 nM

COc1ccc(CN2C(=O)[C@H](CS)NC(=O)[C@@H]2Cc2ccccc2)cc1
IC50 [3]: 4000 nM | IC50 [1]: 400 nM | IC50 [2]: 110 nM

CCCCOc1ccc(C(C(=O)NC(C)(C)C)N2C(=O)[C@H](CS)NC(=O)[C@@H]2Cc2ccc([N+](=O)[O-])cc2)cc1 (some centres undefined)
IC50 [1]: 3200 nM | IC50 [2]: 73 nM

COc1ccc(CN2C(=O)[C@H](CS)NC(=O)[C@@H]2Cc2ccc([N+](=O)[O-])cc2)cc1
IC50 [3]: > 40000 nM | IC50 [1]: 1200 nM | IC50 [2]: 47 nM

COc1ccc(CSC[C@H]2C(=O)N[C@@H](CS)C(=O)N2Cc2ccc(OC)cc2)cc1
IC50 [3]: 1100 nM | IC50 [1]: 52 nM | IC50 [2]: 310 nM
